Measured values taken from article PMC10586269 (ACS Omega, 2023).
Marks after values point to notes of the source that are not given here.

Columns and labels:
[1] = target: T1, PfHsp90-NTD (Plasmodium falciparum, UniProt Q8IC05); test: Competition binding, FITC-geldanamycin fluorescence polarization assay, PfHsp90; details: read-out: FP inhibition % PfHsp90 [10 μM]
Procedure, shortened: (§1)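 Ni-affinity-purified Hsp90 N-terminal domain (PfHsp90-NTD or human Hsp90β-NTD, expressed in E. coli), 100 nM final, mixed with 5 nM FITC-geldanamycin. FP read at 480 nm excitation and 535 nm emission, converted to percent bound FITC-GDA versus the DMSO control.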

[2] = target: human Hsp90β-NTD (Homo sapiens, UniProt P08238); assay type: binding; details: 10 μM compound, FITC-GDA displacement
Sequence of human Hsp90β-NTD (P08238 1-226): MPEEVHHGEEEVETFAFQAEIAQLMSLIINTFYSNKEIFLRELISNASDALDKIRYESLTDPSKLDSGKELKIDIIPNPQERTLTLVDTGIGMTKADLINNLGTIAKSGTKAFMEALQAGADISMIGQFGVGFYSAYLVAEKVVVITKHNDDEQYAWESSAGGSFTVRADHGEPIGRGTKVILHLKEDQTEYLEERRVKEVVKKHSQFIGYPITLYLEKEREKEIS
Procedure, shortened: as §1

[3] = target: T1, PfHsp90-NTD; test: Equilibrium binding kinetics by MP-SPR
Procedure, shortened: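 PfHsp90-NTD (20 μg/mL) was immobilised by amine coupling on a carboxymethyl dextran gold chip for multiparametric SPR. Running buffer was PBS with 0.005% Tween 20 and 20 mM EDTA, pH 7.4. Test compound (0–2000/5000 nM) was injected at 50 μL/min, with association for 1 min and dissociation for 9 min at room temperature. Signals were subtracted against a protein-free reference channel and buffer blanks.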

T1 sequence (Q8IC05 1-215): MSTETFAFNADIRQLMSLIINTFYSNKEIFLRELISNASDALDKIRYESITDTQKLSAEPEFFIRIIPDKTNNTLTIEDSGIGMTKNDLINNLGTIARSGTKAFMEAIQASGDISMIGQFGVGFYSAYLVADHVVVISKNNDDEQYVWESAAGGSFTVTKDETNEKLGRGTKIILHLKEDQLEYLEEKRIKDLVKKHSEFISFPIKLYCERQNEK

SMILES: COc1ccc2c(c1)[nH]c1c(C)nccc12 [harmine]
- inhibition at 10 µM [1]: 7 ± 6%
- FP inhibition% human Hsp90 [10 μM] [2]: no inhibition
- Kd ([3]; KD, Kd/Ka): 1820 ± 100 nM
- Ka ([3]; association): 17.6 ± 14.9 1/Ms (×10^3)
- Kd ([3]; dissociation rate): 3.20 ± 4.8 1/s (×10^–6)
